Results: ChEMBL document CHEMBL4257585, “Structure-Activity Relationships of Photoswitchable Diarylethene-Based β-Hairpin Peptides as Membranolytic Antimicrobial and Anticancer Agents” (J Med Chem, 2018)
Values after ≈ are worked out from the molar mass of the structure shown.

Legend:
[1] = Selective ratio of HC50 for human RBC to IC50 for human HeLa cells; format: toxicity; conditions: human red blood cells versus HeLa cells
How it was run: (§1)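 Ratio of HC50 (RBC) to HeLa IC50 or to MIC against B. subtilis or E. coli; values measured in mg/mL and recalculated to μM, 2-fold dilution without curve fitting, accuracy within a factor of 2.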

Escherichia coli = assay: Antimicrobial activity against Escherichia coli DSM 1103 after 22 hrs by resazurin dye based spectrophotometry; format: functional; conditions: DSM 1103, 22 h
How it was run: (§2)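 2-fold broth microdilution in Mueller–Hinton medium; peptide stocks 1024 μg/mL in 50% ethanol. Exponential-phase cultures diluted to OD550 0.2, then 1:100 (B. subtilis) or 1:1000 (E. coli), giving 5 × 10^5 CFU/mL per well. Incubated 22 h, 37 °C, static; then resazurin (0.2 mg/mL solution) added for 2 h at 37 °C, read visually and spectrophotometrically. Tested in both photoforms.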

[2] = Therapeutic index, ratio of HC50 for human RBC to MIC for Bacillus subtilis DSM 347; format: toxicity; conditions: human red blood cells versus Bacillus subtilis DSM 347; how it was run: as §1
[3] = Therapeutic index, ratio of HC50 for human RBC to MIC for Escherichia coli DSM 1103; format: toxicity; conditions: human red blood cells versus Escherichia coli DSM 1103; how it was run: as §1
[4] = Hemolytic activity against human RBC assessed as hemolysis after 30 mins by colorimetric method; format: ADME, cell-based, Erythrocyte; conditions: human red blood cells (erythrocytes)
How it was run: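 Human erythrocytes washed twice in isotonic 172 mM Tris-HCl, pH 7.6; peptides dissolved in DMSO, diluted in buffer, two independent 10-step 2-fold series from 256 or 192 μg/mL. HC50 extrapolated as 50% hemolysis concentration.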

Bacillus subtilis = assay: Antimicrobial activity against Bacillus subtilis DSM 347 after 22 hrs by resazurin dye based spectrophotometry; format: functional; conditions: DSM 347, 22 h; how it was run: as §2
HeLa = assay: Cytotoxicity against human HeLa cells assessed as reduction in cell viability after 24 hrs by MTT assay; format: functional, cell-based
How it was run: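 HeLa cells seeded at about 5 × 10^4 cells/mL in DMEM with 10% FBS, 2 mM glutamine, gentamicin; 24 h adaptation (37 °C, 5% CO2), then 24 h peptide exposure. MTT 4 h, formazan in DMSO read at 570 nm. 2-fold series 256–0.5 (open) or 512–1 μg/mL (closed), four repetitions; IC50 extrapolated from killing curves. Closed form handled in dim light.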

MIC (Escherichia coli) [µM] | MIC (Bacillus subtilis) [µM] | Structure (SMILES) | selectivity ratio [1] | selectivity ratio [2] | selectivity ratio [3] | HC50 at 0.5 h [4] [µM] | IC50 (HeLa) [µM]
9 (≈ 16.4 µg/mL) | 1 (≈ 1.82 µg/mL) | CC(C)C[C@@H]1NC(=O)[C@H](CCCCN)NC(=O)[C@H](C(C)C)NC(=O)C2=CC3=C4CCCC4=C4C=C(S[C@]4(C)[C@@]3(C)S2)C(=O)[C@H]2CCCN2C(=O)[C@H](CC(C)C)NC(=O)[C@H](CCCCN)NC(=O)[C@H](C(C)C)NC(=O)[C@H](CCCCN)NC(=O)[C@H](CC(C)C)NC(=O)[C@H](CCCCN)N(C)C(=O)[C@@H](Cc2ccccc2)NC(=O)[C@H](C(C)C)NC(=O)[C@H](CCCCN)NC1=O | 0.5 | 9 | 1 | 9 | 18
41 (≈ 64.2 µg/mL) | 2 (≈ 3.13 µg/mL) | Cc1sc2cc1C1=C(CCC1)c1cc(sc1C)C(=O)[C@H]1CCCN1C(=O)[C@H](C(C)C)NC(=O)[C@H](CCCCN)NC(=O)[C@H](CC(C)C)NC(=O)[C@H](CCCCN)NC(=O)[C@@H]1CCCN1C(=O)[C@@H](Cc1ccccc1)NC(=O)[C@H](CCCCN)NC(=O)[C@H](C(C)C)NC(=O)[C@H](CCCCN)NC(=O)[C@H](CC(C)C)NC2=O | 2 | 41 | 2 | 82 | 41
203 (≈ 256 µg/mL) | 6 (≈ 7.55 µg/mL) | CC[C@H](C)[C@@H]1NC(=O)C2=CC3=C4CCCC4=C4C=C(S[C@]4(C)[C@@]3(C)S2)C(=O)[C@H]2CCCN2C(=O)[C@H](CC(C)C)NC(=O)[C@H](CCCN)NC(=O)[C@H]([C@@H](C)CC)NC(=O)[C@@H]2CCCN2C(=O)[C@H]2CCCN2C(=O)[C@H](CC(C)C)NC(=O)[C@H](CCCN)NC1=O | 1.9 | 20 | 0.6 | 120 | 64
16 (≈ 23.7 µg/mL) | 3 (≈ 4.44 µg/mL) | Cc1sc2cc1C1=C(CCC1)c1cc(sc1C)C(=O)[C@H]1CCCN1C(=O)[C@H](CCCCN)NC(=O)[C@H](C13CC4CC(CC(C4)C1)C3)NC(=O)[C@H](CCCN)NC(=O)[C@@H]1CCCN1C(=O)[C@@H](Cc1ccccc1)NC(=O)[C@H](CCCN)NC(=O)[C@H](C13CC4CC(CC(C4)C1)C3)NC(=O)[C@H](CCCN)NC2=O | 0.1 | 0.3 | 0.1 | 1 | 11
25 (≈ 36.3 µg/mL) | 2 (≈ 2.91 µg/mL) | Cc1sc2cc1C1=C(CCC1)c1cc(sc1C)C(=O)[C@H]1CCCN1C(=O)[C@H]([C@@H](C)O)NC(=O)[C@H](C13CC4CC(CC(C4)C1)C3)NC(=O)[C@H](CCCN)NC(=O)[C@@H]1CCCN1C(=O)[C@@H](Cc1ccccc1)NC(=O)[C@H](CCCN)NC(=O)[C@H](C13CC4CC(CC(C4)C1)C3)NC(=O)[C@H](CCCN)NC2=O | 0.4 | 2 | 0.2 | 4 | 9
12 (≈ 15.5 µg/mL) | 3 (≈ 3.89 µg/mL) | CC(C)C[C@@H]1NC(=O)[C@H](CCCN)NC(=O)[C@H](CCCN)NC(=O)C2=CC3=C4CCCC4=C4C=C(S[C@]4(C)[C@@]3(C)S2)C(=O)[C@H]2CCCN2C(=O)[C@H](CC(C)C)NC(=O)[C@H](CCCN)NC(=O)[C@H](C(C)C)NC(=O)[C@@H]2CCCN2C(=O)[C@@H](Cc2ccccc2)NC1=O | 1.4 | 5.7 | 1.4 | 17 | 12

Structure (SMILES) | MIC (Escherichia coli) [µM] | MIC (Bacillus subtilis) [µM] | selectivity ratio [1] | selectivity ratio [2] | selectivity ratio [3] | HC50 at 0.5 h [4] [µM] | IC50 (HeLa) [µM]
Cc1sc2cc1C1=C(CCC1)c1cc(sc1C)C(=O)[C@H]1CCCN1C(=O)[C@H](C(C)C)NC(=O)[C@H](CCCCN)NC(=O)[C@H](C(C)C)NC(=O)[C@H](CC(C)C)NC(=O)[C@@H](CCCCN)NC(=O)[C@@H]1CCCN1C(=O)[C@@H](Cc1ccccc1)NC(=O)[C@H](C(C)C)NC(=O)[C@H](CCCCN)NC(=O)[C@H](CC(C)C)NC(=O)[C@H](CCCCN)NC(=O)[C@H](C(C)C)NC2=O | 9 (≈ 15.9 µg/mL) | 1 (≈ 1.76 µg/mL) | 0.3 | 1 | 0.1 | 1 | 3
CC[C@H](C)[C@@H]1NC(=O)c2cc(c(C)s2)C2=C(CCC2)c2cc(sc2C)C(=O)[C@H]2CCCN2C(=O)[C@H]([C@@H](C)CC)NC(=O)[C@H](CCCN)NC(=O)[C@H](CC(C)C)NC(=O)[C@H](CC(C)C)N(C)C(=O)[C@@H](Cc2ccccc2)NC(=O)[C@H]([C@@H](C)CC)NC(=O)[C@H](CCCN)NC1=O | 96 (≈ 129 µg/mL) | 2 (≈ 2.68 µg/mL) | 1 | 1.5 |  | 3 | 3
